From ChEMBL document CHEMBL3259808, “Optimization of antitrypanosomatid agents: identification of nonmutagenic drug candidates with in vivo activity” (J Med Chem, 2014)

Experiments:
Trypanosoma cruzi [1] = assay: Antitrypanosomal activity against Trypanosoma cruzi Tulahuen 2 epimastigotes assessed as growth inhibition after 5 days; type: functional, organism-based; settings: Trypanosoma cruzi, Tulahuen 2, 120 h
In short: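 Epimastigotes were grown axenically at 28 °C in BHI-tryptose with 5% FBS and seeded from a 5–7 day culture at 1 × 10⁶ cells/mL. Drug from a DMSO stock was added (final DMSO ≤0.4%; the control contained 0.4% DMSO). Duplicates were run. A600 was read at day 5, and % inhibition was calculated relative to day-0 and control readings. IC50 = concentration that halves the absorbance ratio.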

Trypanosoma cruzi [2] = assay: Antitrypanosomal activity against Trypanosoma cruzi Sylvio X-10 amastigotes infected in African green monkey Vero cells assessed as eradication of amastigotes after 5 days by Giemsa staining-based assay; type: functional, organism-based; settings: Sylvio X-10, Vero, 120 h
In short: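 VERO cells in RPMI 1640 with 10% hiFCS were allowed to adhere for 24 h at 37 °C in 5% CO₂, then infected with tissue-derived trypomastigotes at 10:1. Free parasites were washed off after 24 h, and cultures were treated at five compound doses (text gives 72 h / 5 days). Cultures were methanol-fixed and Giemsa-stained, and infected cells were counted among 300. Quadruplicates were run in three independent experiments. IC50/IC90 were obtained by sigmoidal regression.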

[3] = Selectivity index, ratio of IC50 for African green monkey Vero cells to IC50 for Trypanosoma cruzi Sylvio X-10 amastigotes; type: toxicity, cell-based; settings: read-out: Ratio IC50
In short: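 VERO cytotoxicity: cells exposed 48 h at 37 °C, 5% CO2 to serial dilutions from a maximum of 2000 μM (DMSO stocks; DMSO <0.1% control); growth inhibition read by MTT at 570 nm. Amastigote IC50: Sylvio X-10-infected VERO cells, five doses, infected cells counted among 300 (Giemsa), quadruplicate, three experiments, sigmoidal fit. SI = IC50 VERO / IC50 amastigote.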

[4] = Selectivity index, ratio of IC50 for mouse J774.1 cells to IC50 for Trypanosoma cruzi Sylvio X-10 amastigotes; type: toxicity; settings: read-out: Ratio IC50
In short: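 J774.1 macrophages grown in DMEM with 10% heat-inactivated FCS and allowed to attach 48 h, then exposed 48 h at 37 °C to 12.5–400.0 μM. Triplicates. MTT 0.1 mg/mL for 3 h, read at 560 nm; IC50 by linear regression against the solvent control. SI = IC50 J774.1 / parasite IC50 (Sylvio X-10 amastigotes or Tulahuen 2 epimastigotes, the latter measured by A600 growth inhibition at day 5).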

Salmonella typhimurium [5] = assay: Mutagenic activity in Salmonella typhimurium TA98 at 6 to 500 ug/plate by Ames test; type: toxicity, organism-based; settings: salmonella enterica subsp. enterica serovar typhimurium
In short: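 Ames plate-incorporation assay with S. typhimurium TA98 in Vogel-Bonner E minimal glucose agar. Toxicity toward the bacteria was checked first. DMSO solutions were run in triplicate at five consecutive third-dilutions, starting at the highest non-toxic dose. Positive controls were 4-nitro-o-phenylenediamine (20.0 μg/plate) and 2-aminofluorene (10.0 μg/plate); DMSO was the negative control. Revertants were counted manually. A compound was called mutagenic when revertants were at least twice the negative control at two or more consecutive doses.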

Salmonella typhimurium [6] = assay: Mutagenic activity in Salmonella typhimurium TA100 at 6 to 500 ug/plate by Ames test; type: toxicity, organism-based; settings: salmonella enterica subsp. enterica serovar typhimurium
In short: (§1)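 Direct plate incubation on minimal glucose agar (Vogel-Bonner E). Compound toxicity to the bacteria was checked first. DMSO solutions were tested at five consecutive 3-fold dilutions, starting from the highest non-toxic dose, in triplicate, without metabolic activation. DMSO served as negative control. Revertants were counted manually; mutagenic = revertants at least double the negative control at two or more consecutive doses.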

Salmonella typhimurium [7] = assay: Mutagenic activity in Salmonella typhimurium TA100 at 6 to 500 ug/plate by Ames test in presence of mouse liver S9 fraction; type: toxicity, organism-based; settings: salmonella enterica subsp. enterica serovar typhimurium
In short: (§2)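 Plate-incorporation Ames test on minimal glucose agar with 500 μL Aroclor-treated mouse liver S9 added. DMSO solutions were tested at five consecutive 3-fold dilutions from the highest non-toxic dose, in triplicate, with a DMSO negative control. Revertants were counted manually; a compound was scored mutagenic when revertants were at least twice the negative control for two or more consecutive doses.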

Salmonella typhimurium [8] = assay: Mutagenic activity in Salmonella typhimurium TA102 at 6 to 500 ug/plate by Ames test; type: toxicity, organism-based; settings: salmonella enterica subsp. enterica serovar typhimurium; in short: as §1
Salmonella typhimurium [9] = assay: Mutagenic activity in Salmonella typhimurium TA102 at 6 to 500 ug/plate by Ames test in presence of mouse liver S9 fraction; type: toxicity, organism-based; settings: salmonella enterica subsp. enterica serovar typhimurium; in short: as §2
Salmonella typhimurium [10] = assay: Mutagenic activity in Salmonella typhimurium TA1535 at 6 to 500 ug/plate by Ames test; type: toxicity, organism-based; settings: salmonella enterica subsp. enterica serovar typhimurium; in short: as §1
Salmonella typhimurium [11] = assay: Mutagenic activity in Salmonella typhimurium TA1535 at 6 to 500 ug/plate by Ames test in presence of mouse liver S9 fraction; type: toxicity, organism-based; settings: salmonella enterica subsp. enterica serovar typhimurium; in short: as §2
Salmonella typhimurium [12] = assay: Mutagenic activity in Salmonella typhimurium TA1537 at 6 to 500 ug/plate by Ames test; type: toxicity, organism-based; settings: salmonella enterica subsp. enterica serovar typhimurium; in short: as §1
Salmonella typhimurium [13] = assay: Mutagenic activity in Salmonella typhimurium TA1537 at 6 to 500 ug/plate by Ames test in presence of mouse liver S9 fraction; type: toxicity, organism-based; settings: salmonella enterica subsp. enterica serovar typhimurium; in short: as §2
[14] = Stability of the compound in aqueous solution assessed as compound remaining at 1 mM at pH 6 after 1 hr by TLC analysis; type: physicochemical; settings: aqueous solution, pH 6; read-out: Stability
In short: (§3)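 DMSO stocks diluted to final 1 mM in KCl·HCl pH 1.0, citrate pH 6.0, Tris·HCl pH 7.4 or borax·HCl pH 9.0 buffer. Incubated 1 h at 37 °C, then ethyl acetate extracts checked by TLC for decomposition products.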

[15] = Stability of the compound in aqueous solution assessed as compound remaining at 1 mM at pH 7.4 after 1 hr by TLC analysis; type: physicochemical; settings: aqueous solution, pH 7.4; read-out: Stability; in short: as §3
[16] = Stability of the compound in aqueous solution assessed as compound remaining at 1 mM at pH 9 after 1 hr by TLC analysis; type: physicochemical; settings: aqueous solution, pH 9; read-out: Stability; in short: as §3
[17] = Stability of the compound in aqueous solution assessed as compound remaining at 1 mM at 37 degC after 1 hr by TLC analysis in presence of rat liver cytosolic fraction; type: ADME; settings: cytosol, 1000 µM
In short: (§4)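 Rat liver cytosolic (100 000g supernatant) and microsomal (100 000g pellet, washed and resuspended in Tris·HCl) fractions, fresh or stored at −80 °C; protein measured by BCA. Compound incubated with the fraction 1 h at 37 °C and analysed by TLC of extracts.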

[18] = Stability of the compound in aqueous solution assessed as compound remaining at 1 mM at 37 degC after 1 hr by TLC analysis in presence of rat liver microsomal fraction; settings: microsomes, 1000 µM; in short: as §4
[19] = Stability of the compound in eumulgin HRE 40, sodium oleate, soya phosphatidylcholine, cholesterol, and phosphate buffer at pH 7.4 at 4 degC; type: physicochemical
In short: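 Storage stability of the compound in vehicle V2, a microemulsion of surfactant (Eumulgin HRE 40/sodium oleate/soya phosphatidylcholine, 10%), cholesterol oil phase (10%) and pH 7.4 phosphate buffer (80%), followed over 1 week at 4 °C.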

Mus musculus = assay: Toxicity in BALB/c mouse assessed as mortality at 100 mg/kg/day, po for 14 days; type: organism-based; parameters: route oral; settings: in vivo, 336 h
In short: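 Uninfected female BALB/c mice (n = 2/group) received intragastric gavage daily for 14 days in saline/Tween 80 (4:1). They were weighed and monitored daily, then sacrificed for macroscopic necropsy of organs.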

Trypanosoma cruzi [20] = assay: (§5) Antitrypanosomal activity against Trypanosoma cruzi CL Brener infected in BALB/c mouse assessed as peak of maximum parasitemia at 107 umol/kg/day, po administered in cholesterol/surfactant/phosphate buffer in 19 day schedule including 5 days of dosing 2 days of resting and final 4 days of dosing measured up to 60 days relative to control; type: functional
In short: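 Male BALB/c mice (n = 6/group) were infected i.p. with 10³ blood trypomastigotes. From day 6 they were dosed orally in microemulsion vehicle on a schedule of 5 days on, 2 off, 5 on, 2 off, 4 on. Controls received vehicle. Parasitemia was counted weekly in tail-vein blood for 60 days, and mortality was recorded.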

Trypanosoma cruzi [21] = assay: as §5, with “mouse survival” for “peak of maximum parasitemia”; type: functional
In short: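 Oral gavage of infected male BALB/c mice at 50 mg/kg/day in cholesterol/surfactant/phosphate buffer pH 7.4 microemulsion, from day 6 postinfection. Schedule: 5 days dosing, 2 rest, 5 dosing, 2 rest, 4 dosing. n = 6/group, with vehicle controls. Parasitemia was read weekly in tail-vein blood for 60 days and mortality recorded.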

Compound: Br.C=CCn1c(-c2ccc3ccccc3c2)cs\c1=N/N=C/C=C/c1ccco1
- IC50 (Trypanosoma cruzi [1]): 2400 nM
- IC50 (Trypanosoma cruzi [2]): < 210 nM
- selectivity ratio [3]: > 1000
- selectivity ratio [4]: > 120
- Activity (Salmonella typhimurium [5]): Non-toxic
- Activity (Salmonella typhimurium [6]): Non-toxic
- Activity (Salmonella typhimurium [7]): Non-toxic
- Activity (Salmonella typhimurium [8]): Non-toxic
- Activity (Salmonella typhimurium [9]): Non-toxic
- Activity (Salmonella typhimurium [10]): Non-toxic
- Activity (Salmonella typhimurium [11]): Non-toxic
- Activity (Salmonella typhimurium [12]): Non-toxic
- Activity (Salmonella typhimurium [13]): Non-toxic
- remaining at 1 h, 1000 µM [14]: > 95%
- remaining at 1 h, 1000 µM [15]: > 95%
- remaining at 1 h, 1000 µM [16]: > 95%
- Stability [17]: Stable
- Stability [18]: Stable
- Stability [19]: Stable
- Activity (Mus musculus): Non-toxic
- Time (Trypanosoma cruzi [20]): 42 days
- survival at 107 µmol/kg (Trypanosoma cruzi [21]): 100%
